Measurements published in ChEMBL document CHEMBL1806466, “2-Amino-4-methyl-5-phenylethyl substituted-7-N-benzyl-pyrrolo[2,3-d]pyrimidines as novel antitumor antimitotic agents that also reverse tumor resistance” (Bioorg Med Chem, 2011).
Calls of active or inactive are those of the source. The rule behind the calls is not given here.

Experiments:
MDA-MB-468 = test: Antitumor activity against human MDA-MB-468 cells after 48 hrs by sulforhodamine B assay; assay type: functional; conditions: MDA-MB-468, 48 h
Summary of the method: (§1)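 NCI-60 screen, adherent lines: grown in RPMI 1640 with 5% FBS and 2 mM L-glutamine. Seeded at 5,000–40,000 cells/well by doubling time and preincubated 24 h at 37 °C, 5% CO2, with time-zero plates TCA-fixed. Five concentrations (10-fold or half-log) given for 48 h. Fixed with cold TCA (10% final), then SRB-stained and read at A515. GI50 is 50% reduction of net protein increase versus control.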

NCI/ADR = test: Reversal of Pgp-mediated multidrug resistance in human NCI/ADR cells assessed as enhancement of cytotoxicity of vinblastine after 48 hrs by sulforhodamine B assay; assay type: cell-based
Summary of the method: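 NCI/ADR cells plated at ~15% confluency and allowed 24 h to attach. […] Survival by SRB binding, each value the mean of three wells, with ethanol solvent controls. Pgp Antagonism Score = % survival without vinblastine / % survival with vinblastine.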

[1] = molecular target: Multidrug resistance-associated protein 1 (Homo sapiens, UniProt P33527); test: Reversal of MRP1-mediated multidrug resistance in human MCF7/VP cells assessed as enhancement of cytotoxicity of vincristine after 48 hrs by sulforhodamine B assay; assay type: cell-based
Multidrug resistance-associated protein 1, sequence (P33527 whole entry): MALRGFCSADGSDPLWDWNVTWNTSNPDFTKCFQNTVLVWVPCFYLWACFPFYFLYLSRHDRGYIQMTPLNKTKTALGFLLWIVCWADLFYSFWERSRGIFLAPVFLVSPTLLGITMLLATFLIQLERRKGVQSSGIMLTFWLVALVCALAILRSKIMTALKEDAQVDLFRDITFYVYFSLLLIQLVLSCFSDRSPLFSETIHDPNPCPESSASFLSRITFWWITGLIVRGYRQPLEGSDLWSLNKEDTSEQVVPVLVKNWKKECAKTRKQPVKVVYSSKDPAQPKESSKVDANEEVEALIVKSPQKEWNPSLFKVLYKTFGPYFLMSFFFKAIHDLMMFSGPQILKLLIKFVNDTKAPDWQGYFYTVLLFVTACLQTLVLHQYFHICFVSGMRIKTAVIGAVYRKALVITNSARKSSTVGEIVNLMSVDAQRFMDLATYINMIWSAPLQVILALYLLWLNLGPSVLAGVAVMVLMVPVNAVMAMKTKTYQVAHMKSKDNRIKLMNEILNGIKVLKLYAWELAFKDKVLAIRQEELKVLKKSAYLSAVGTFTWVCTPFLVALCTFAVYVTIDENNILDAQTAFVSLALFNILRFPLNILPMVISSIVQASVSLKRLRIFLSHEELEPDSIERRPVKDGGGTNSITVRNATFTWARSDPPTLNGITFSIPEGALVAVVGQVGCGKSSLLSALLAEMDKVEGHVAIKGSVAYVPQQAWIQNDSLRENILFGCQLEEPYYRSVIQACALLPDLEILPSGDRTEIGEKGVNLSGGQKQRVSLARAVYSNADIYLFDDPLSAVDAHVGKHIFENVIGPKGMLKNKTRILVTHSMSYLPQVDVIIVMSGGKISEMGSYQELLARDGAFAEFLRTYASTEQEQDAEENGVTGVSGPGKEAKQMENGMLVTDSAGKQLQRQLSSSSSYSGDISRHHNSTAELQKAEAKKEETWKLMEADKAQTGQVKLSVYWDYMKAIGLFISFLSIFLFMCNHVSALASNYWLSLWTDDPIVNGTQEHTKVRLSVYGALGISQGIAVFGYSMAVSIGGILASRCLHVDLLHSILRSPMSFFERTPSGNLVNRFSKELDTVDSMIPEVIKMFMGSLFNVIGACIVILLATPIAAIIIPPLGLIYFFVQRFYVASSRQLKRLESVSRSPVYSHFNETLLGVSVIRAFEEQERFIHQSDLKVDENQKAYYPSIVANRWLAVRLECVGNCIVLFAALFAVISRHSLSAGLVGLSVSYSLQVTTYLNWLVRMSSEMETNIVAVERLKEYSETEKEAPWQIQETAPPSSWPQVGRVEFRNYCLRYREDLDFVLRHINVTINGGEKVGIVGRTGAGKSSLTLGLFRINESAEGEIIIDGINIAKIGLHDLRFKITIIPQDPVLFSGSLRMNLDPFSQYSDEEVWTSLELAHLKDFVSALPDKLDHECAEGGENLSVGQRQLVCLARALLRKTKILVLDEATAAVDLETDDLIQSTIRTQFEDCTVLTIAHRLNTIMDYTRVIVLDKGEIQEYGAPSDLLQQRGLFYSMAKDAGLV
Summary of the method: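 MCF-7/VP cells plated at ~15% confluency and allowed 24 h to attach. […] Survival by SRB binding. MRP1 Antagonism Score = % survival without vincristine / % survival with vincristine.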

HL-60(TB) = test: Antitumor activity against human HL-60(TB) cells after 48 hrs by sulforhodamine B assay; assay type: functional; conditions: HL-60, 48 h
Summary of the method: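 NCI-60 screen: cells grown in RPMI 1640 with 5% FBS and 2 mM L-glutamine, seeded at 5,000–40,000 cells/well and incubated 24 h at 37 °C, 5% CO2 before dosing. Five concentrations (10-fold or ½-log dilutions from DMSO stock), 48 h. Suspension cells fixed with 80% TCA (final 16%), stained with 0.4% SRB, A515 read. GI50 calculated against time-zero and control growth.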

K562 = test: Antitumor activity against human K562 cells after 48 hrs by sulforhodamine B assay; assay type: functional; conditions: K562, 48 h
Summary of the method: (§2)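 NCI-60 screen, suspension lines: grown in RPMI 1640 with 5% FBS and 2 mM L-glutamine. Seeded at 5,000–40,000 cells/well and preincubated 24 h at 37 °C, 5% CO2, with time-zero plates fixed. Five concentrations (10-fold or half-log) given for 48 h. Settled cells fixed with 80% TCA (16% final), then SRB-stained and read at 515 nm. GI50 is from the net growth relative to time zero and control.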

MOLT-4 = test: Antitumor activity against human MOLT4 cells after 48 hrs by sulforhodamine B assay; assay type: functional; conditions: MOLT-4, 48 h; summary of the method: as §2
RPMI-8226 = test: Antitumor activity against human RPMI8226 cells after 48 hrs by sulforhodamine B assay; assay type: functional; conditions: RPMI-8226, 48 h; summary of the method: as §2
SR = test: Antitumor activity against human SR cells after 48 hrs by sulforhodamine B assay; assay type: functional; summary of the method: as §2
HOP-92 = test: Antitumor activity against human HOP92 cells after 48 hrs by sulforhodamine B assay; assay type: functional; conditions: HOP-92, 48 h; summary of the method: as §1
NCI-H226 = test: Antitumor activity against human NCI-H226 cells after 48 hrs by sulforhodamine B assay; assay type: functional; conditions: NCI-H226, 48 h; summary of the method: as §1
NCI-H322M = test: Antitumor activity against human NCI-H322M cells after 48 hrs by sulforhodamine B assay; assay type: functional; summary of the method: as §1
NCI-H522 = test: Antitumor activity against human NCI-H522 cells after 48 hrs by sulforhodamine B assay; assay type: functional; conditions: NCI-H522, 48 h; summary of the method: as §1
HCC 2998 = test: Antitumor activity against human HCC2998 cells after 48 hrs by sulforhodamine B assay; assay type: functional; conditions: HCC 2998, 48 h; summary of the method: as §1
HCT-15 = test: Antitumor activity against human HCT15 cells after 48 hrs by sulforhodamine B assay; assay type: functional; conditions: HCT-15, 48 h; summary of the method: as §1
HT-29 = test: Antitumor activity against human HT-29 cells after 48 hrs by sulforhodamine B assay; assay type: functional; conditions: HT-29, 48 h; summary of the method: as §1
SF-295 = test: Antitumor activity against human SF295 cells after 48 hrs by sulforhodamine B assay; assay type: functional; conditions: SF-295, 48 h; summary of the method: as §1
U-251 = test: Antitumor activity against human U251 cells after 48 hrs by sulforhodamine B assay; assay type: functional; conditions: U-251, 48 h
Summary of the method: (§3)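 NCI-60 panel lines grown in RPMI 1640 with 5% FBS and 2 mM L-glutamine. Cells plated at 5,000–40,000/well by doubling time, given 24 h before drug, then exposed to five concentrations for 48 h at 37 °C. Time-zero plates fixed with TCA. Cells fixed with TCA, stained with 0.4% SRB, read at 515 nm. GI50 = 50% reduction in net protein increase versus control.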

LOX IMVI = test: Antitumor activity against human LOXIMVI cells after 48 hrs by sulforhodamine B assay; assay type: functional; summary of the method: as §1
M14 = test: Antitumor activity against human M14 cells after 48 hrs by sulforhodamine B assay; assay type: functional; conditions: M14, 48 h; summary of the method: as §1
UACC-257 = test: Antitumor activity against human UACC257 cells after 48 hrs by sulforhodamine B assay; assay type: functional; conditions: UACC-257, 48 h; summary of the method: as §3
OVCAR-3 = test: Antitumor activity against human OVCAR3 cells after 48 hrs by sulforhodamine B assay; assay type: functional; conditions: OVCAR-3, 48 h; summary of the method: as §1
OVCAR-4 = test: Antitumor activity against human OVCAR4 cells after 48 hrs by sulforhodamine B assay; assay type: functional; conditions: OVCAR-4, 48 h; summary of the method: as §1
OVCAR-8 = test: Antitumor activity against human OVCAR8 cells after 48 hrs by sulforhodamine B assay; assay type: functional; conditions: OVCAR-8, 48 h; summary of the method: as §1
SK-OV-3 = test: Antitumor activity against human SKOV3 cells after 48 hrs by sulforhodamine B assay; assay type: functional; conditions: SK-OV-3, 48 h; summary of the method: as §1
786-0 = test: Antitumor activity against human 786-0 cells after 48 hrs by sulforhodamine B assay; assay type: functional; conditions: 786-0, 48 h; summary of the method: as §1
A498 = test: Antitumor activity against human A498 cells after 48 hrs by sulforhodamine B assay; assay type: functional; conditions: A498, 48 h; summary of the method: as §1
NCI/ADR-RES = test: Antitumor activity against human NCI/ADR-RES cells after 48 hrs by sulforhodamine B assay; assay type: functional; summary of the method: as §1
MDA-MB-231 = test: Antitumor activity against human MDA-MB-231 cells after 48 hrs by sulforhodamine B assay; assay type: functional; conditions: MDA-MB-231, 48 h; summary of the method: as §1
BT-549 = test: Antitumor activity against human BT549 cells after 48 hrs by sulforhodamine B assay; assay type: functional; conditions: BT-549, 48 h; summary of the method: as §1
[2] = Cytotoxic activity against drug-resistant […]-deficient human NCI/ADR cells expressing Pgp after 48 hrs by sulforhodamine B assay; assay type: functional, cell-based; conditions: NCI/ADR-RES
Summary of the method: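 Cells plated at ~15% confluency and allowed 24 h to attach, then exposed to varying test concentrations for 48 h. Survival by SRB binding, reported as % decrease in binding versus ethanol solvent controls, mean of three wells. For NCI/ADR, exposure with 0 or 50 nM vinblastine; for MCF-7/VP, with 0 or 1 nM vincristine.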

MCF7 = test: Resistance factor, ratio of IC50 for Pgp-deficient human MCF7/VP cells expressing MRP1 in absence of vincristine to IC50 for drug sensitive human MCF7 cells in presence of 1 nM vincristine

Which results are given for `COc1cc(CCc2cn(Cc3ccccc3)c3nc(N)nc(C)c23)c(OC)c(OC)c1OC`?
GI50 (MDA-MB-468): 2.82 µM; Activity (NCI/ADR): Active; Activity [1]: Not Active; GI50 (HL-60(TB)): 2.06 µM; GI50 (K562): 2.48 µM; GI50 (MOLT-4): 3.96 µM; GI50 (RPMI-8226): 1.69 µM; GI50 (SR): 2.35 µM; GI50 (HOP-92): 1.39 µM; GI50 (NCI-H226): 4.27 µM; GI50 (NCI-H322M): 6.92 µM; GI50 (NCI-H522): 6.05 µM; GI50 (HCC 2998): 5.89 µM; GI50 (HCT-15): 3.2 µM; GI50 (HT-29): 3.6 µM; GI50 (SF-295): 1.39 µM; GI50 (U-251): 3.93 µM; GI50 (LOX IMVI): 5.29 µM; GI50 (M14): 3.33 µM; GI50 (UACC-257): 10.4 µM; GI50 (OVCAR-3): 1.2 µM; GI50 (OVCAR-4): 8.83 µM; GI50 (OVCAR-8): 4.71 µM; GI50 (SK-OV-3): 2.98 µM; GI50 (786-0): 4.5 µM; GI50 (A498): 2.25 µM; GI50 (NCI/ADR-RES): 2.02 µM; GI50 (MDA-MB-231): 3.69 µM; GI50 (BT-549): 9.75 µM; IC50 [2]: 7 µM; Ratio IC50 (MCF7): 0.37
